PMC2803432 (Current Chemical Genomics, 2008)
One block for each molecule: values may come before it. Residues, ends and D or L forms follow the SMILES beside them. No end group written: not given here.

Columns and labels:
14-3-3 proteins = details: cited from earlier work
14-3-3γ [1] = target: T1, 14-3-3γ (Homo sapiens, UniProt P61981); assay: AlphaScreen direct binding of biotin-pS259-Raf-1 to GST-14-3-3γ; details: increasing GST-14-3-3γ and biotin-pS259-Raf-1 with both beads
T1 sequence (P61981 1-247): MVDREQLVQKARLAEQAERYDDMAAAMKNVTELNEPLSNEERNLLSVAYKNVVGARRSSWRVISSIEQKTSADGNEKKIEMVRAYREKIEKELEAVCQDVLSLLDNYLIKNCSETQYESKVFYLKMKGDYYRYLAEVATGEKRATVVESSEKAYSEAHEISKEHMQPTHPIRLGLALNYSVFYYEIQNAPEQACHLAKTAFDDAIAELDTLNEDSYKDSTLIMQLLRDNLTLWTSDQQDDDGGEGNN
Outline: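 Biotinylated pS259-Raf-1 peptide (LSQRSTpSTPNVHM) was titrated with purified GST-14-3-3γ; Z' runs used 100 nM peptide. Anti-GST acceptor beads were added and incubated 30 min, then streptavidin donor beads for 1.5 h. Luminescence was read under dim light. Background wells held one binding component.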

14-3-3γ [2] = target: T1, 14-3-3γ; assay: AlphaScreen direct binding of GST-R18 to biotin-14-3-3γ; details: GST-R18 5 nM to 500 nM; biotin-14-3-3γ 5 nM or 10 nM
Outline: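 His-14-3-3γ expressed in E. coli BL21(DE3), Ni2+-column purified, desalted, then biotinylated with sulfo-NHS-LC-biotin. GST-R18 expressed in E. coli. Anti-GST acceptor beads added, then streptavidin donor beads 30 min later. Read after 1.5 h at room temperature under dim light. Background wells held one component. Triplicate, mean ± SD.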

GST-14-3-3γ [3] = target: GST-14-3-3γ (UniProt P61981); assay: AlphaScreen or HTRF
biotinylated His-14-3-3γ [4] = target: biotinylated His-14-3-3γ (UniProt P61981); assay: AlphaScreen or HTRF
GST-14-3-3γ [5] = target: T2, GST-14-3-3γ (UniProt P61981 1-247); assay: AlphaScreen or HTRF
T2 sequence (looked up): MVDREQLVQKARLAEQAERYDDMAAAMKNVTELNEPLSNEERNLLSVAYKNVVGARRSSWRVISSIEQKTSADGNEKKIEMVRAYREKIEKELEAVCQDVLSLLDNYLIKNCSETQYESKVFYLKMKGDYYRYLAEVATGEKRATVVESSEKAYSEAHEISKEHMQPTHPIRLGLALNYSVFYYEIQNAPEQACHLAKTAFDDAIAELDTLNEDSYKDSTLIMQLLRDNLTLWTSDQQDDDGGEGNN

biotinylated His-14-3-3γ [6] = target: T3, biotinylated His-14-3-3γ (UniProt P61981 1-247, biotin (EZ-Link sulfo-NHS-LC-biotin; sites not stated)); assay: AlphaScreen or HTRF
T3 sequence (looked up): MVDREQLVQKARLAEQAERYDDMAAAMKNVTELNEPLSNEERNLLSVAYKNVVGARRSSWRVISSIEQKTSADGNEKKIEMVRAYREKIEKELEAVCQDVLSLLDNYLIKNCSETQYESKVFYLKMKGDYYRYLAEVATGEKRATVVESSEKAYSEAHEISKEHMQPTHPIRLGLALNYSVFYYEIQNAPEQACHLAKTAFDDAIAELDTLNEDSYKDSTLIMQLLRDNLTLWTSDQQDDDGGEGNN

Alpha signal with increasing concentration (in words) (14-3-3γ [1]): dose-dependent increase in Alpha signal
Molecule: Biotin-LSQRSTpSTPNVHM [biotin-pS259-Raf-1]

IC50 (GST-14-3-3γ [3]): 535 nM | IC50 (biotinylated His-14-3-3γ [4]): 549 nM
Molecule: pS967-ASK1 peptide

Second part, the molecule before the results:

Molecule: CSCC[C@H](NC(=O)[C@H](CC(N)=O)NC(=O)[C@H](C)NC(=O)[C@H](CCC(=O)O)NC(=O)[C@H](CC(C)C)NC(=O)[C@H](CC(=O)O)NC(=O)[C@H](CC(C)C)NC(=O)[C@H](Cc1c[nH]c2ccccc12)NC(=O)[C@H](CO)NC(=O)[C@H](CC(C)C)NC(=O)[C@H](CC(=O)O)NC(=O)[C@H](CCCNC(=N)N)NC(=O)[C@@H]1CCCN1C(=O)[C@@H](NC(=O)[C@H](CS)NC(=O)[C@H](Cc1c[nH]cn1)NC(=O)[C@@H]1CCCN1)C(C)C)C(=O)N[C@@H](CS)C(=O)N[C@@H](CC(C)C)C(=O)N1CCC[C@H]1C(=O)O [R18] (H-PHCVPRDLSWLDLEANMCLP-OH; N-terminus and C-terminus assumed)
effect of GST fusion on efficacy of R18 for 14-3-3 binding (14-3-3 proteins; GST fusion of R18, ref [10]): no detectable effect on the efficacy of R18 for 14-3-3 binding | competition with natural proteins for binding of 14-3-3 (in words) (14-3-3 proteins; ref [17]): can effectively compete with other natural proteins for the binding of 14-3-3 proteins | affinity for 14-3-3 proteins (in words) (14-3-3 proteins; unphosphorylated peptide from phage display, ref [10]): exhibits a high affinity for 14-3-3 proteins

Molecule: GST-R18: GST-tagged R18 protein-peptide fusion, purified from bacterial cells (PHCVPRDLSWLDLEANMCLP; cysteine pairing not given here; also: GST tag fused, end not given here)
Alpha signal with increasing concentration (in words) (14-3-3γ [2]): induced the robust production of Alpha signal in a dose-dependent manner

B1: untagged R18 peptide (peptide)
peptide: PHCVPRDLSWLDLEANMCLP
IC50 (GST-14-3-3γ [5]): 35.7 ± 1.1 nM | IC50 (biotinylated His-14-3-3γ [6]): 28 ± 1.1 nM
